Legend:
Klebsiella pneumoniae [1] = test: Antibacterial activity against Klebsiella pneumoniae PFAV3 by microdilution test; format: functional
In short: (§1)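 MIC by standard broth microdilution following CLSI recommendations, in Mueller Hinton broth supplemented with Ca²⁺ (20-25mg/L) and Mg²⁺ (10-12.5mg/L); peptides tested against a panel of multi-resistant clinical isolates plus ATCC reference strains.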

[2] = test system: Staphylococcus epidermidis; test: Antibacterial activity against Staphylococcus epidermidis M2921 clinical isolate expressing mecA gene by microdilution test; format: functional
In short: (§2)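 MIC by standard broth microdilution following CLSI recommendations, in Mueller Hinton broth supplemented with Ca²⁺ (20-25 mg/L) and Mg²⁺ (10-12.5 mg/L); ATCC reference strains included in the panel.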

Escherichia coli [3] = test: Antibacterial activity against Escherichia coli M9884 by microdilution test; format: functional; in short: as §1
Pseudomonas aeruginosa [4] = test: Antibacterial activity against Pseudomonas aeruginosa M7907 clinical isolate expressing blaPER gene by microdilution test; format: functional; in short: as §2
Staphylococcus aureus [5] = test: Antibacterial activity against Staphylococcus aureus ATCC 29213 by microdilution test; format: functional; in short: as §2
Acinetobacter sp. [6] = test: Antibacterial activity against Acinetobacter sp. M5277 clinical isolate expressing blaPER gene by microdilution test; format: functional; in short: as §1
Enterococcus faecalis [7] = test: Antibacterial activity against Enterococcus faecalis ATCC 29212 by microdilution test; format: functional; in short: as §1
Klebsiella pneumoniae [8] = test: Antibacterial activity against Klebsiella pneumoniae M9140 clinical isolate expressing blaCIT gene by microdilution test; format: functional; in short: as §1
Acinetobacter sp. [9] = test: Antibacterial activity against Acinetobacter sp. M7978 clinical isolate expressing blaIMP-1 gene by microdilution test; format: functional; in short: as §1
Staphylococcus aureus [10] = test: Antibacterial activity against Staphylococcus aureus P239 clinical isolate expressing ermC gene by microdilution test; format: functional; in short: as §2
Escherichia coli [11] = test: Antibacterial activity against Escherichia coli PLCA1 clinical isolate expressing blaCTX-M-2 and blaTEM-1 gene by microdilution test; format: functional; in short: as §1
Acinetobacter sp. [12] = test: Antibacterial activity against Acinetobacter sp. M5949 clinical isolate expressing blaOXA-23 and blaOXA-GVI gene by microdilution test; format: functional; in short: as §1
Klebsiella pneumoniae [13] = test: Antibacterial activity against Klebsiella pneumoniae M1803 clinical isolate expressing blaPER-2, blaCTX-M-2, blaTEM-1, blaSHV and blaOXA-9 gene by microdilution test; format: functional; in short: as §1
Staphylococcus aureus [14] = test: Antibacterial activity against Staphylococcus aureus P33 clinical isolate expressing msrA gene by microdilution test; format: functional; in short: as §2
Pseudomonas aeruginosa [15] = test: Antibacterial activity against Pseudomonas aeruginosa ATCC 27853 by microdilution test; format: functional; in short: as §1
[16] = test system: Staphylococcus saprophyticus; test: Antibacterial activity against Staphylococcus saprophyticus M4070 clinical isolate expressing mecA gene by microdilution test; format: functional; in short: as §2
Enterococcus faecium [17] = test: Antibacterial activity against Enterococcus faecium M2619 clinical isolate expressing vanB gene by microdilution test; format: functional; in short: as §1
Staphylococcus cohnii = test: Antibacterial activity against Staphylococcus cohnii M6767 clinical isolate expressing mecA gene by microdilution test; format: functional; in short: as §2
Acinetobacter sp. [18] = test: Antibacterial activity against Acinetobacter sp. M5282 clinical isolate expressing blaOXA-51 gene by microdilution test; format: functional; in short: as §1
Enterococcus faecalis [19] = test: Antibacterial activity against Enterococcus faecalis M4992 clinical isolate expressing vanA gene by microdilution test; format: functional; in short: as §1
Pseudomonas aeruginosa [20] = test: Antibacterial activity against Pseudomonas aeruginosa M5200 clinical isolate expressing blaVIM and blaGES-1 gene by microdilution test; format: functional; in short: as §2
Staphylococcus aureus [21] = test: Antibacterial activity against Staphylococcus aureus P28 clinical isolate expressing ermA gene by microdilution test; format: functional; in short: as §2
[22] = test system: Staphylococcus epidermidis; test: Antibacterial activity against Staphylococcus epidermidis M2931 by microdilution test; format: functional; in short: as §2
Staphylococcus aureus [23] = test: Antibacterial activity against Staphylococcus aureus P204 clinical isolate expressing ermA gene by microdilution test; format: functional; in short: as §2
Klebsiella pneumoniae [24] = test: Antibacterial activity against Klebsiella pneumoniae M9170 clinical isolate expressing blaOXA-GIII gene by microdilution test; format: functional; in short: as §1
Acinetobacter sp. [25] = test: Antibacterial activity against Acinetobacter sp. M13523 clinical isolate expressing blaOXA-51 gene by microdilution test; format: functional; in short: as §1
[26] = test system: Staphylococcus haemolyticus; test: Antibacterial activity against Staphylococcus haemolyticus M2976 clinical isolate expressing mecA gene by microdilution test; format: functional; in short: as §2
Escherichia coli [27] = test: Antibacterial activity against Escherichia coli M9209 clinical isolate expressing blaKPC-2 gene by microdilution test; format: functional; in short: as §1
Escherichia coli [28] = test: Antibacterial activity against Escherichia coli M5306 clinical isolate expressing blaPER-2, blaCTX-M-2 and blaTEM-1 gene by microdilution test; format: functional; in short: as §1
Pseudomonas aeruginosa [29] = test: Antibacterial activity against Pseudomonas aeruginosa M11005 clinical isolate expressing blaKPC-2 gene by microdilution test; format: functional; in short: as §1
Enterococcus faecalis [30] = test: Antibacterial activity against Enterococcus faecalis M4449 clinical isolate expressing vanA gene by microdilution test; format: functional; in short: as §1
Enterococcus faecium [31] = test: Antibacterial activity against Enterococcus faecium M2304 clinical isolate expressing vanA gene by microdilution test; format: functional; in short: as §1
Klebsiella pneumoniae [32] = test: Antibacterial activity against Klebsiella pneumoniae M9375 clinical isolate expressing blaCTX-M-2, blaTEM-1 and blaSHV-1 gene by microdilution test; format: functional; in short: as §1
Klebsiella pneumoniae [33] = test: Antibacterial activity against Klebsiella pneumoniae M13540 clinical isolate expressing blaKPC-2 gene by microdilution test; format: functional; in short: as §1
Escherichia coli [34] = test: Antibacterial activity against Escherichia coli PCOS15 clinical isolate expressing blaPER-2 and blaTEM-1 gene by microdilution test; format: functional; in short: as §1
Staphylococcus aureus [35] = test: Antibacterial activity against Staphylococcus aureus M6794 clinical isolate expressing mecA gene by microdilution test; format: functional; in short: as §2
Enterococcus gallinarum = test: Antibacterial activity against Enterococcus gallinarum M2685 clinical isolate expressing vanC1 and vanA gene by microdilution test; format: functional; in short: as §1
Enterococcus faecalis [36] = test: Antibacterial activity against Enterococcus faecalis M6534 clinical isolate expressing vanB gene by microdilution test; format: functional; in short: as §1
[37] = test system: Staphylococcus epidermidis; test: Antibacterial activity against Staphylococcus epidermidis M2923 by microdilution test; format: functional; in short: as §2
Pseudomonas aeruginosa [38] = test: Antibacterial activity against Pseudomonas aeruginosa M5470 by microdilution test; format: functional; in short: as §2
Klebsiella pneumoniae [39] = test: Antibacterial activity against Klebsiella pneumoniae M5825 clinical isolate expressing blaGES-3 and blaCTX-M-2 gene by microdilution test; format: functional; in short: as §1
Staphylococcus aureus [40] = test: Antibacterial activity against Staphylococcus aureus M6820 clinical isolate expressing mecA gene by microdilution test; format: functional; in short: as §2
Staphylococcus aureus [41] = test: Antibacterial activity against Staphylococcus aureus M6276 clinical isolate expressing ermA and lnuA gene by microdilution test; format: functional; in short: as §2
[42] = Toxicity in human RBC assessed as hemolytic activity relative to control; format: cell-based, Erythrocyte; details: red blood cells (RBC), read-out: Activity
In short: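 Heparinized human whole blood diluted 3x in PBS and centrifuged 10 min at 1500 rpm, repeated three times. Cells resuspended to 10% (v/v), then diluted to about 0.5% (v/v). Peptides added at various concentrations for 30 min at 37 °C. Supernatant absorbance read at 550 nm. Lysis calculated against buffer (0%) and water (100%). Readings taken in triplicate and averaged.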

Acinetobacter sp. [43] = test: Antibacterial activity against Acinetobacter sp. M9665 clinical isolate expressing blaOXA-51 gene by microdilution test; format: functional; in short: as §1
Klebsiella pneumoniae [44] = test: Antibacterial activity against Klebsiella pneumoniae M9491 clinical isolate expressing blaMOX gene by microdilution test; format: functional; in short: as §1
Staphylococcus warneri = test: Antibacterial activity against Staphylococcus warneri M6823 clinical isolate expressing mecA gene by microdilution test; format: functional; in short: as §2
Acinetobacter sp. [45] = test: Antibacterial activity against Acinetobacter sp. M5179 clinical isolate expressing blaOXA-51 gene by microdilution test; format: functional; in short: as §1
Staphylococcus aureus [46] = test: Antibacterial activity against Staphylococcus aureus M4046 clinical isolate expressing mecA gene by microdilution test; format: functional; in short: as §2

- MIC90 (Klebsiella pneumoniae [1]): 1020 µg/mL
- MIC90 [2]: 8 µg/mL
- MIC90 (Escherichia coli [3]): 128 µg/mL
- MIC90 (Pseudomonas aeruginosa [4]): 128 µg/mL
- MIC90 (Staphylococcus aureus [5]): 32 µg/mL
- MIC90 (Acinetobacter sp. [6]): 64 µg/mL
- MIC90 (Enterococcus faecalis [7]): 64 µg/mL
- MIC90 (Klebsiella pneumoniae [8]): 1020 µg/mL
- MIC90 (Acinetobacter sp. [9]): 64 µg/mL
- MIC90 (Staphylococcus aureus [10]): 32 µg/mL
- MIC90 (Escherichia coli [11]): 128 µg/mL
- MIC90 (Acinetobacter sp. [12]): 256 µg/mL
- MIC90 (Klebsiella pneumoniae [13]): > 1020 µg/mL
- MIC90 (Staphylococcus aureus [14]): 32 µg/mL
- MIC90 (Pseudomonas aeruginosa [15]): 64 µg/mL
- MIC90 [16]: 16 µg/mL
- MIC90 (Enterococcus faecium [17]): 32 µg/mL
- MIC90 (Staphylococcus cohnii): 16 µg/mL
- MIC90 (Acinetobacter sp. [18]): 64 µg/mL
- MIC90 (Enterococcus faecalis [19]): 128 µg/mL
- MIC90 (Pseudomonas aeruginosa [20]): 64 µg/mL
- MIC90 (Staphylococcus aureus [21]): 32 µg/mL
- MIC90 [22]: 16 µg/mL
- MIC90 (Staphylococcus aureus [23]): 64 µg/mL
- MIC90 (Klebsiella pneumoniae [24]): > 1020 µg/mL
- MIC90 (Acinetobacter sp. [25]): 64 µg/mL
- MIC90 (Escherichia coli [27]): 128 µg/mL
- MIC90 (Escherichia coli [28]): 256 µg/mL
- MIC90 (Pseudomonas aeruginosa [29]): 64 µg/mL
- MIC90 (Enterococcus faecalis [30]): 128 µg/mL
- MIC90 (Enterococcus faecium [31]): 16 µg/mL
- MIC90 (Klebsiella pneumoniae [32]): 1020 µg/mL
- MIC90 (Klebsiella pneumoniae [33]): > 1020 µg/mL
- MIC90 (Escherichia coli [34]): 128 µg/mL
- MIC90 (Staphylococcus aureus [35]): 32 µg/mL
- MIC90 (Enterococcus gallinarum): 16 µg/mL
- MIC90 (Enterococcus faecalis [36]): 128 µg/mL
- MIC90 [37]: 16 µg/mL
- MIC90 (Pseudomonas aeruginosa [38]): 128 µg/mL
- MIC90 (Klebsiella pneumoniae [39]): > 1020 µg/mL
- MIC90 (Staphylococcus aureus [40]): 64 µg/mL
- MIC90 (Staphylococcus aureus [41]): 16 µg/mL
- MIC90 (Acinetobacter sp. [43]): 128 µg/mL
- MIC90 (Klebsiella pneumoniae [44]): 1020 µg/mL
- MIC90 (Staphylococcus warneri): 8 µg/mL
- MIC90 (Acinetobacter sp. [45]): 64 µg/mL
- MIC90 (Staphylococcus aureus [46]): 32 µg/mL
Substance: H-WPKWWKWKRRWGRKKAKKRRG-NH2
- MIC90 [26]: 16 µg/mL
- hemolysis [42]: 3.4%
